Data reported in ChEMBL document CHEMBL1129302, “Quinazoline antifolate thymidylate synthase inhibitors: gamma-linked L-D, D-D, and D-L dipeptide analogues of 2-desamino-2-methyl-N10-propargyl-5,8-dideazafolic acid (ICI 198583)” (J Med Chem, 1996).
Several values for one entry are separate records, joined by “and”; a condition that tells them apart may be missing. Identical values can stand only once.

Columns and labels:
L1210 (RD1694) [1] = test: Inhibitory activity against L1210:RD1694 cell growth.; format: functional, cell-based, Mus musculus
Thymidylate synthase [2] = biological target: T1, Thymidylate synthase (Mus musculus, UniProt P07607); test: Inhibition of Thymidylate synthase activity in L1210 cells; format: cell-based
T1 sequence (P07607 whole entry): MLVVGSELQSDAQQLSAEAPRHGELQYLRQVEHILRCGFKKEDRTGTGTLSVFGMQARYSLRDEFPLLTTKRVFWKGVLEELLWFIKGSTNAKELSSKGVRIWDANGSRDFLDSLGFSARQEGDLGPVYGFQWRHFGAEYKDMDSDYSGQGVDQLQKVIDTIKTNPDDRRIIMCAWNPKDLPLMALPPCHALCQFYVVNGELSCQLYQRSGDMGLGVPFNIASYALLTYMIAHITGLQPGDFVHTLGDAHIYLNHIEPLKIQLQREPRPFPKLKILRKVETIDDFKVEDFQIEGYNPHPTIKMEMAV
Outline: (§1)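 TS was partially purified from L1210 mouse leukemia cells that overproduce the enzyme through TS gene amplification. Inhibition was assayed with (±)-5,10-methylenetetrahydrofolic acid as cofactor at 200 µM.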

L1210 [3] = test: Inhibition of L1210 cell growth; format: functional, cell-based, Mus musculus
L1210 (1565) [4] = test: Inhibitory activity against L1210:1565 cell growth.; format: functional, cell-based, Mus musculus
WIL2 = test: Inhibitory activity against human W1L2 cell growth; format: functional, cell-based
L1210 [5] = test: Inhibitory activity against L1210 cell growth.; format: functional, cell-based, Mus musculus
L1210 (RD1694) [6] = test: Inhibitory activity against L1210:RD1694 cell growth; format: functional, cell-based, Mus musculus
Mus musculus = organism: Mus musculus; test: Plasma concentration in mice.; format: ADME, organism-based; conditions: in vivo, read-out: Plasma concentration
Thymidylate synthase [7] = biological target: T1, Thymidylate synthase; test: Binding affinity against L1210 Thymidylate synthase.; outline: as §1
L1210 (1565) [8] = test: Inhibitory activity against L1210:1565 cell growth; format: functional, cell-based; conditions: Mus musculus

Structure (SMILES) | IC50 (Thymidylate synthase [2]) [µM] | IC50 (L1210 [3]; Mus musculus, L1210) [µM] | IC50 (L1210 (1565) [4]; Mus musculus, L1210 (1565)) [µM] | IC50 (WIL2; Homo sapiens, WIL2) [µM] | also measured
Cc1nc(O)c2cc(CN(C)c3ccc(C(=O)N[C@@H](CCC(=O)N[C@H](CCC(=O)O)C(=O)O)C(=O)O)c(F)c3)c(C)cc2n1 | 0.002 | 0.26 | – | – | –
C#CCN(Cc1ccc2nc(C)nc(O)c2c1)c1ccc(C(=O)N[C@@H](CCC(=O)N[C@H](CCCC(=O)O)C(=O)O)C(=O)O)cc1 | – | – | 27 | 0.22 | IC50 (L1210 [5]; Mus musculus, L1210): 0.08 µM; IC50 (L1210 [5]; l1210): 0.11 µM; IC50 (L1210 (RD1694) [1]; Mus musculus, L1210 (RD1694)): 0.42 µM; IC50 (L1210 (RD1694) [6]; Mus musculus, L1210 (RD1694)): 0.44 µM; concentration (Mus musculus): 31 µM
C#CCN(Cc1ccc2nc(C)nc(O)c2c1)c1ccc(C(=O)N[C@@H](CCC(=O)N[C@@H](CCC(=O)O)C(=O)O)C(=O)O)cc1 [listing 1 of 2 here] | – | – | – | – | IC50 (WIL2; wil2): 2.4 µM; IC50 (L1210 [3]; l1210): 3.4 µM
C#CCN(Cc1cc2c(O)nc(C)nc2cc1C)c1ccc(C(=O)N[C@@H](CCC(=O)N[C@H](CCC(=O)O)C(=O)O)C(=O)O)c(F)c1 | 0.0004 | 0.2 | 6.8 | 0.17 | IC50 (L1210 (1565) [4]; l1210 (1565)): 8.7 µM; IC50 (WIL2; wil2): 0.093 µM; concentration (Mus musculus): 32 µM; Ki (Thymidylate synthase [7]): 0.00019 µM
C#CCN(Cc1ccc2nc(C)nc(O)c2c1)c1ccc(C(=O)N[C@@H](CCC(=O)N[C@H](C)C(=O)O)C(=O)O)cc1 | 0.012 | 0.43 | – | 0.15 | IC50 (L1210 (RD1694) [6]; Mus musculus, L1210 (RD1694)): 0.88 µM; IC50 (L1210 (1565) [8]): 16 µM
Cc1nc(O)c2cc(CN(C)c3ccc(C(=O)N[C@@H](CCC(=O)N[C@H](CCC(=O)O)C(=O)O)C(=O)O)c(F)c3)ccc2n1 | 0.0088 | 0.65 | 21 | 0.9 | –
C#CCN(Cc1ccc2nc(C)nc(O)c2c1)c1ccc(C(=O)N[C@@H](CCC(=O)NC(Cc2ccccc2)C(=O)O)C(=O)O)cc1 (stereo partly specified) | 0.03 | 2.1 | > 10 | – | –
C#CCN(Cc1cc2c(O)nc(C)nc2cc1C)c1ccc(C(=O)N[C@@H](CCC(=O)N[C@H](CCC(=O)O)C(=O)O)C(=O)O)cc1 | 0.0019 | 0.21 | 7.8 | 0.23 | –
C#CCN(Cc1ccc2nc(C)nc(O)c2c1)c1ccc(C(=O)N[C@@H](CCC(=O)N[C@@H](CCC(=O)O)C(=O)O)C(=O)O)cc1 [listing 2 of 2 here] | – | – | – | – | IC50 (L1210 (1565) [4]; l1210 (1565)): 5 µM; IC50 (WIL2; wil2): 0.09 µM and 0.074 µM; IC50 (L1210 (RD1694) [6]; l1210 (rd1694)): 2.9 µM; IC50 (L1210 [3]; l1210): 0.16 µM
Cc1nc(O)c2cc(CN(C)c3ccc(C(=O)N[C@@H](CCC(=O)N[C@H](CCC(=O)O)C(=O)O)C(=O)O)cc3)c(C)cc2n1 | 0.0046 | 0.58 | – | 0.28 | IC50 (L1210 (1565) [8]): 19 µM
CCN(Cc1ccc2nc(C)nc(O)c2c1)c1ccc(C(=O)N[C@@H](CCC(=O)N[C@H](CCC(=O)O)C(=O)O)C(=O)O)cc1 | 0.017 | 3.6 | – | – | –

More lines, main results first:

IC50 (Thymidylate synthase [2]) [µM] | IC50 (L1210 [3]; Mus musculus, L1210) [µM] | IC50 (L1210 (1565) [4]; Mus musculus, L1210 (1565)) [µM] | Structure (SMILES) | IC50 (WIL2; Homo sapiens, WIL2) [µM] | also measured
0.013 | 0.62 | – | C#CCN(Cc1ccc2nc(C)nc(O)c2c1)c1ccc(C(=O)N[C@@H](CCC(=O)N[C@@H](C)C(=O)O)C(=O)O)cc1 | – | IC50 (L1210 (RD1694) [1]; Mus musculus, L1210 (RD1694)): 2.1 µM; IC50 (L1210 (RD1694) [1]; l1210 (rd1694)): 1.6 µM; IC50 (L1210 [3]; l1210): 0.79 µM
– | 1.3 | 100 | C#CCN(Cc1ccc2nc(C)nc(O)c2c1)c1ccc(C(=O)N[C@H](CCC(=O)N[C@H](CCC(=O)O)C(=O)O)C(=O)O)cc1 | 1.4 | –
– | 0.3 | – | C#CCN(Cc1ccc2nc(C)nc(O)c2c1)c1ccc(C(=O)N[C@@H](CCC(=O)N[C@@H](CCCC(=O)O)C(=O)O)C(=O)O)cc1 | – | IC50 (L1210 (RD1694) [6]; Mus musculus, L1210 (RD1694)): 2.9 µM
– | – | 15 | C#CCN(Cc1ccc2nc(C)nc(O)c2c1)c1ccc(C(=O)N[C@@H](CCC(=O)N[C@H](CCC(=O)O)C(=O)O)C(=O)O)cc1 | 0.15 | IC50 (L1210 (RD1694) [6]; Mus musculus, L1210 (RD1694)): 0.68 µM; concentration (Mus musculus): 34 µM
0.00056 | 0.13 | 12 | C#CCN(Cc1cc2c(O)nc(C)nc2cc1C)c1ccc(C(=O)N[C@@H](CCC(=O)N[C@H](CCCC(=O)O)C(=O)O)C(=O)O)c(F)c1 | 0.3 | IC50 (L1210 (1565) [4]; l1210 (1565)): 8.1 µM; IC50 (WIL2; wil2): 0.19 µM; Ki (Thymidylate synthase [7]): 0.00012 µM
0.034 | 3.2 | – | Cc1nc(O)c2cc(CN(C)c3ccc(C(=O)N[C@@H](CCC(=O)N[C@H](CCC(=O)O)C(=O)O)C(=O)O)cc3)ccc2n1 | – | concentration (Mus musculus): 17 µM
0.018 | 4.4 | – | C#CCN(Cc1ccc2nc(C)nc(O)c2c1)c1ccc(C(=O)N[C@@H](CCC(=O)N[C@@H](Cc2ccccc2)C(=O)O)C(=O)O)cc1 | – | IC50 (L1210 (RD1694) [6]; Mus musculus, L1210 (RD1694)): 8.9 µM
0.0019 | 0.21 | 7.8 | C#CCN(Cc1ccc2nc(C)nc(O)c2c1)c1ccc(C(=O)N[C@@H](CCC(=O)N[C@H](CCC(=O)O)C(=O)O)C(=O)O)c(F)c1 | 0.22 | –
